{"source": "paper PMC2738612", "about": "(Biochemistry, 2009)", "molecules": {"B1": {"name": "E^321A: rCBD variant, single-point alanine substitution at E^321, module 2 (protein)", "chain": "APSPIIKFPGDVAPKTDKELAVQYLNTFYGCPKESCNLFVLKDTLKKMQKFFGLPQTGDLDQNTIETMRKPRCGNPDVANYNFFPRKPKWDKNQITYRIIGYTPDLDPETVDDAFARAFQVWSDVTPLRFSRIHDGEADIMINFGRWEHGDGYPFDGKDGLLAHAFAPGTGVGGDSHFDDDELWTLGEGQVVRVKYGNADGEYCKFPFLFNGKEYNSCTDTGRSDGFLWCSTTYNFEKDGKYGFCPHEALFTMGGNAEGQPCKFPFRFQGTSYDSCTTEGRTDGYRWCGTTADYDRDKKYGFCPETAMSTVGGNSEGAPCVFPFTFLGNKYESCTSAGRSDGKMWCATTANYDDDRKWGFCPDQGYSLFLVAAHEFGHAMGLEHSQDPGALMAPIYTYTKNFRLSQDDIKGIQELYGASPDIDLGTGPTPTLGPVTPEICKQDIVFDGIAQIRGEIFFFKDRFIWRTVTPRDKPMGPLLVATFWPELPEKIDAVYEAPQEEKAVFFAGNEYWIYSASTLERGYPKPLTSLGLPPDVQRVDAAFNWSKNKKTYIFAGDKFWRYNEVKKKMDPGFPKLIADAWNAIPDNLDAVVDLQGGGHSYFFKGAYYLKLENQSLKSVKFGSIKSDWLGC", "modifications": "biotinylated for the microwell assay; left off: His tag, end not stated, state not stated"}, "B2": {"name": "F^280A: rCBD variant, single-point alanine substitution at F^280, negative control (protein)", "chain": "APSPIIKFPGDVAPKTDKELAVQYLNTFYGCPKESCNLFVLKDTLKKMQKFFGLPQTGDLDQNTIETMRKPRCGNPDVANYNFFPRKPKWDKNQITYRIIGYTPDLDPETVDDAFARAFQVWSDVTPLRFSRIHDGEADIMINFGRWEHGDGYPFDGKDGLLAHAFAPGTGVGGDSHFDDDELWTLGEGQVVRVKYGNADGEYCKFPFLFNGKEYNSCTDTGRSDGFLWCSTTYNFEKDGKYGFCPHEALATMGGNAEGQPCKFPFRFQGTSYDSCTTEGRTDGYRWCGTTEDYDRDKKYGFCPETAMSTVGGNSEGAPCVFPFTFLGNKYESCTSAGRSDGKMWCATTANYDDDRKWGFCPDQGYSLFLVAAHEFGHAMGLEHSQDPGALMAPIYTYTKNFRLSQDDIKGIQELYGASPDIDLGTGPTPTLGPVTPEICKQDIVFDGIAQIRGEIFFFKDRFIWRTVTPRDKPMGPLLVATFWPELPEKIDAVYEAPQEEKAVFFAGNEYWIYSASTLERGYPKPLTSLGLPPDVQRVDAAFNWSKNKKTYIFAGDKFWRYNEVKKKMDPGFPKLIADAWNAIPDNLDAVVDLQGGGHSYFFKGAYYLKLENQSLKSVKFGSIKSDWLGC", "modifications": "biotinylated for the microwell assay; left off: His tag, end not stated, state not stated"}, "B3": {"name": "E^361A: rCBD variant, single-point alanine substitution at E^361, negative control (protein)", "chain": "APSPIIKFPGDVAPKTDKELAVQYLNTFYGCPKESCNLFVLKDTLKKMQKFFGLPQTGDLDQNTIETMRKPRCGNPDVANYNFFPRKPKWDKNQITYRIIGYTPDLDPETVDDAFARAFQVWSDVTPLRFSRIHDGEADIMINFGRWEHGDGYPFDGKDGLLAHAFAPGTGVGGDSHFDDDELWTLGEGQVVRVKYGNADGEYCKFPFLFNGKEYNSCTDTGRSDGFLWCSTTYNFEKDGKYGFCPHEALFTMGGNAEGQPCKFPFRFQGTSYDSCTTEGRTDGYRWCGTTEDYDRDKKYGFCPETAMSTVGGNSEGAPCVFPFTFLGNKYASCTSAGRSDGKMWCATTANYDDDRKWGFCPDQGYSLFLVAAHEFGHAMGLEHSQDPGALMAPIYTYTKNFRLSQDDIKGIQELYGASPDIDLGTGPTPTLGPVTPEICKQDIVFDGIAQIRGEIFFFKDRFIWRTVTPRDKPMGPLLVATFWPELPEKIDAVYEAPQEEKAVFFAGNEYWIYSASTLERGYPKPLTSLGLPPDVQRVDAAFNWSKNKKTYIFAGDKFWRYNEVKKKMDPGFPKLIADAWNAIPDNLDAVVDLQGGGHSYFFKGAYYLKLENQSLKSVKFGSIKSDWLGC", "modifications": "biotinylated for the microwell assay; left off: His tag, end not stated, state not stated"}, "B4": {"name": "F^297A: rCBD variant, single-point alanine substitution at F^297, module 2 (protein)", "chain": "APSPIIKFPGDVAPKTDKELAVQYLNTFYGCPKESCNLFVLKDTLKKMQKFFGLPQTGDLDQNTIETMRKPRCGNPDVANYNFFPRKPKWDKNQITYRIIGYTPDLDPETVDDAFARAFQVWSDVTPLRFSRIHDGEADIMINFGRWEHGDGYPFDGKDGLLAHAFAPGTGVGGDSHFDDDELWTLGEGQVVRVKYGNADGEYCKFPFLFNGKEYNSCTDTGRSDGFLWCSTTYNFEKDGKYGFCPHEALFTMGGNAEGQPCKFPFRAQGTSYDSCTTEGRTDGYRWCGTTEDYDRDKKYGFCPETAMSTVGGNSEGAPCVFPFTFLGNKYESCTSAGRSDGKMWCATTANYDDDRKWGFCPDQGYSLFLVAAHEFGHAMGLEHSQDPGALMAPIYTYTKNFRLSQDDIKGIQELYGASPDIDLGTGPTPTLGPVTPEICKQDIVFDGIAQIRGEIFFFKDRFIWRTVTPRDKPMGPLLVATFWPELPEKIDAVYEAPQEEKAVFFAGNEYWIYSASTLERGYPKPLTSLGLPPDVQRVDAAFNWSKNKKTYIFAGDKFWRYNEVKKKMDPGFPKLIADAWNAIPDNLDAVVDLQGGGHSYFFKGAYYLKLENQSLKSVKFGSIKSDWLGC", "modifications": "biotinylated for the microwell assay; left off: His tag, end not stated, state not stated"}, "B5": {"name": "Y^302A: rCBD variant, single-point alanine substitution at Y^302, module 2 (protein)", "chain": "APSPIIKFPGDVAPKTDKELAVQYLNTFYGCPKESCNLFVLKDTLKKMQKFFGLPQTGDLDQNTIETMRKPRCGNPDVANYNFFPRKPKWDKNQITYRIIGYTPDLDPETVDDAFARAFQVWSDVTPLRFSRIHDGEADIMINFGRWEHGDGYPFDGKDGLLAHAFAPGTGVGGDSHFDDDELWTLGEGQVVRVKYGNADGEYCKFPFLFNGKEYNSCTDTGRSDGFLWCSTTYNFEKDGKYGFCPHEALFTMGGNAEGQPCKFPFRFQGTSADSCTTEGRTDGYRWCGTTEDYDRDKKYGFCPETAMSTVGGNSEGAPCVFPFTFLGNKYESCTSAGRSDGKMWCATTANYDDDRKWGFCPDQGYSLFLVAAHEFGHAMGLEHSQDPGALMAPIYTYTKNFRLSQDDIKGIQELYGASPDIDLGTGPTPTLGPVTPEICKQDIVFDGIAQIRGEIFFFKDRFIWRTVTPRDKPMGPLLVATFWPELPEKIDAVYEAPQEEKAVFFAGNEYWIYSASTLERGYPKPLTSLGLPPDVQRVDAAFNWSKNKKTYIFAGDKFWRYNEVKKKMDPGFPKLIADAWNAIPDNLDAVVDLQGGGHSYFFKGAYYLKLENQSLKSVKFGSIKSDWLGC", "modifications": "biotinylated for the microwell assay; left off: His tag, end not stated, state not stated"}, "B6": {"name": "Y^323A: rCBD variant, single-point alanine substitution at Y^323, module 2 (protein)", "chain": "APSPIIKFPGDVAPKTDKELAVQYLNTFYGCPKESCNLFVLKDTLKKMQKFFGLPQTGDLDQNTIETMRKPRCGNPDVANYNFFPRKPKWDKNQITYRIIGYTPDLDPETVDDAFARAFQVWSDVTPLRFSRIHDGEADIMINFGRWEHGDGYPFDGKDGLLAHAFAPGTGVGGDSHFDDDELWTLGEGQVVRVKYGNADGEYCKFPFLFNGKEYNSCTDTGRSDGFLWCSTTYNFEKDGKYGFCPHEALFTMGGNAEGQPCKFPFRFQGTSYDSCTTEGRTDGYRWCGTTEDADRDKKYGFCPETAMSTVGGNSEGAPCVFPFTFLGNKYESCTSAGRSDGKMWCATTANYDDDRKWGFCPDQGYSLFLVAAHEFGHAMGLEHSQDPGALMAPIYTYTKNFRLSQDDIKGIQELYGASPDIDLGTGPTPTLGPVTPEICKQDIVFDGIAQIRGEIFFFKDRFIWRTVTPRDKPMGPLLVATFWPELPEKIDAVYEAPQEEKAVFFAGNEYWIYSASTLERGYPKPLTSLGLPPDVQRVDAAFNWSKNKKTYIFAGDKFWRYNEVKKKMDPGFPKLIADAWNAIPDNLDAVVDLQGGGHSYFFKGAYYLKLENQSLKSVKFGSIKSDWLGC", "modifications": "biotinylated for the microwell assay; left off: His tag, end not stated, state not stated"}}, "key": {"[1]": {"test_system": "gelatin (denatured type I collagen)", "test": "Surface plasmon resonance binding to immobilized gelatin", "design": "species or system rat", "conditions": "1 µM analyte, Biacore buffer pH 7.4; compared to WT CBD"}, "native type I collagen": {"test_system": "native type I collagen", "test": "Surface plasmon resonance binding to immobilized native type I collagen", "design": "species or system rat", "conditions": "1 µM analyte, Biacore buffer pH 7.4; compared to WT CBD", "procedure,_shortened": "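Native non-pepsin-treated acid-soluble rat tail type I collagen in 10 mM sodium acetate, pH 4.5, was amine-coupled to EDC/NHS-activated CM5 chips at ~3000 RU, then ethanolamine-blocked; an uncoated flow cell served as control. Analytes at 1 µM in 10 mM HEPES, 150 mM NaCl, 0.005% P20, pH 7.4, flowed at 5 µl/min for 6 min. RU were averaged over 5 s before injection end. Chips were regenerated with 6 M guanidine-HCl, with WT CBD run at the start and end of each series.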"}}}
{"molecule": "B1", "values": [{"measurement": "binding to gelatin / denatured type I collagen (SPR, RU)", "setting": "[1]", "result": "no reduction in collagen-binding"}, {"measurement": "binding to native type I collagen (SPR, RU)", "setting": "native type I collagen", "result": "no reduction in collagen-binding"}]}
{"molecule": "B2", "values": [{"measurement": "binding to gelatin / denatured type I collagen (SPR, RU)", "setting": "[1]", "result": "no reduction in collagen-binding"}, {"measurement": "binding to native type I collagen (SPR, RU)", "setting": "native type I collagen", "result": "no reduction in collagen-binding"}]}
{"molecule": "B3", "values": [{"measurement": "binding to gelatin / denatured type I collagen (SPR, RU)", "setting": "[1]", "result": "no reduction in collagen-binding"}, {"measurement": "binding to native type I collagen (SPR, RU)", "setting": "native type I collagen", "result": "no reduction in collagen-binding"}]}
{"molecule": "B4", "values": [{"measurement": "binding to gelatin / denatured type I collagen (SPR, RU)", "setting": "[1]", "result": "strong reduction in binding"}, {"measurement": "binding to native type I collagen (SPR, RU)", "setting": "native type I collagen", "result": "strong reduction in binding"}]}
{"molecule": "B5", "values": [{"measurement": "binding to gelatin / denatured type I collagen (SPR, RU)", "setting": "[1]", "result": "strong reduction in binding"}, {"measurement": "binding to native type I collagen (SPR, RU)", "setting": "native type I collagen", "result": "strong reduction in binding"}]}
{"molecule": "B6", "values": [{"measurement": "binding to gelatin / denatured type I collagen (SPR, RU)", "setting": "[1]", "result": "strong reduction in binding"}, {"measurement": "binding to native type I collagen (SPR, RU)", "setting": "native type I collagen", "result": "strong reduction in binding"}]}
